According to ChEMBL document CHEMBL1148971, “Bioactive rearranged and halogenated semisynthetic derivatives of the marine natural product sarcophine” (J Nat Prod, 2004):
Activity calls are given as the source filed them. No cut-off for these calls is given here.

Test system: +SA cell
Experiment: Antiproliferative activity against mouse +SA cells assessed as decrease in cell growth at 0 to 10 uM after 4 days by MTT assay
Format: functional, cell-based
In short: (§1)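 Highly malignant +SA mouse mammary epithelial cells were grown in serum-free medium with 10 ng/mL EGF and 10 µg/mL insulin as mitogens. Cells were seeded at 5 × 10^4 cells/well, 6 wells per group, and fed medium containing compound over 0.01-1000 µM for 4 days. Viable cell number was read by MTT colorimetric assay and reported as mean cell count/well + SEM.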

Q: Which Activity does the source give for `CC1=C2CC/C(C)=C/CC[C@]3(C)O[C@H]3CC/C(C)=C/[C@@H]2OC1=O` here?
A: The Activity was “inactive”.

Test system: +SA cell
Experiment: Antiproliferative activity against mouse +SA cells assessed as decrease in cell growth at 100 to 1000 uM after 4 days by MTT assay
Format: functional, cell-based
In short: as §1

Q: With `CC1=C2CC/C(C)=C/CC[C@]3(C)O[C@H]3CC/C(C)=C/[C@@H]2OC1=O` as the molecule, how does the Activity read?
A: Its Activity is “Active”.

Test system: +SA cell
Experiment: Antiproliferative activity against mouse +SA cells assessed as decrease in cell growth up to 100 uM after 4 days by MTT assay
Format: functional, cell-based
In short: as §1

Q: How did the Activity turn out when `CC1=C2CC[C@H](C)[C@H]3CC[C@](C)(O)[C@H](CC/C(C)=C/[C@@H]2OC1=O)O3` (mixture of isomers) was run?
A: The Activity was “inactive”.

Q: Which Activity does the source give for `CC1=C2CC[C@H](C)[C@@H]3CC[C@](C)(O)[C@H](CC[C@@](C)(O)C[C@@H]2OC1=O)O3` (relative stereo) here?
A: The Activity was “inactive”.

Q: With `CC1=C2CC[C@]3(C)O[C@@H](CC/C(C)=C/[C@@H]2OC1=O)[C@@](C)(O)CC[C@@H]3Br` (relative stereo) as the molecule, how does the Activity read?
A: Its Activity is “Active”.

Q: With `CC1=C2CC[C@H](C)[C@@H]3CC[C@](C)(O)[C@H](CC/C(C)=C/[C@@H]2OC1=O)O3` (relative stereo) as the molecule, how does the Activity read?
A: The Activity was “inactive”.

Q: How did the Activity turn out when `CC1=C2CC[C@@](C)(O)CCC[C@](C)(O)[C@@H]3CC[C@@](C)(C[C@@H]2OC1=O)O3` (relative stereo) was run?
A: Its Activity is “inactive”.

Q: How did the Activity turn out when `CC1=C2CC[C@]3(C)O[C@@H](CC/C(C)=C/[C@@H]2OC1=O)[C@@](C)(O)CC[C@H]3Br` (relative stereo) was run?
A: The Activity was “inactive”.

Q: For `CC1=C2CC/C(C)=C/CC/C(C)=C/CC/C(C)=C/[C@@H]2OC1=O`, which Activity is on record?
A: The Activity was “Active”.

Q: With `CC1=C2CC/C(C)=C/CC[C@@H](C)C(=O)CC/C(C)=C/[C@@H]2OC1=O` as the molecule, how does the Activity read?
A: Its Activity is “inactive”.
